Test results: ChEMBL document CHEMBL1128718, “2-Substituted penems with amino acid-related side chains: synthesis and antibacterial activity of a new series of beta-lactam antibiotics” (1995)
In brackets after ≈: the same amount, converted by molar mass.

Columns and labels:
Format in all cases: functional
[1] = tested on: Pseudomonas aeruginosa; assay: In Vitro antibacterial activity against (Pa) Pseudomonas aeruginosa ATCC 27853
Procedure, shortened: (§1)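 Panel of standard ATCC strains plus modified strains: methicillin-resistant, hyperpermeable, β-lactamase-producing (TEM1, TEM2, SHV) and β-lactamase-lacking. MIC determined in Mueller Hinton 2 medium, inoculum 10⁴ cells/mL, incubated 24 h at 37 °C.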

[2] = tested on: Escherichia coli; assay: In Vitro antibacterial activity against (Ec TEM2) Escherichia coli […] strain; procedure, shortened: as §1
[3] = tested on: Escherichia coli; assay: In Vitro antibacterial activity against (Ec DC2) hyperpermeable Escherichia coli strain; procedure, shortened: as §1
[4] = tested on: Staphylococcus aureus; assay: In vitro antibacterial activity against Sa MR(II) homogeneous methicillin resistant Staphylococcus aureus
Procedure, shortened: (§2)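 MIC was determined in Mueller Hinton 2 medium with an inoculum of 10⁴ cells/mL and incubation for 24 h at 37 °C. Strains: Sa(I) is S. aureus ATCC 29213; Sa MR(I) is a heterogeneous methicillin-resistant S. aureus; Sa MR(II) is a homogeneous methicillin-resistant S. aureus.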

[5] = tested on: Enterococcus faecalis; assay: In Vitro antibacterial activity against (Ef) Enterococcus faecalis ATCC 29212; procedure, shortened: as §1
[6] = tested on: Escherichia coli; assay: In Vitro antibacterial activity against (Ec L) Escherichia coli […] strain; procedure, shortened: as §1
[7] = tested on: Escherichia coli; assay: In Vitro antibacterial activity against (Ec TEM1) Escherichia coli […] strain; procedure, shortened: as §1
[8] = tested on: Escherichia coli; assay: In Vitro antibacterial activity against (Ec SHV) Escherichia coli […] strain; procedure, shortened: as §1
[9] = tested on: Staphylococcus aureus; assay: In vitro antibacterial activity against Sa MR(I) heterogeneous methicillin resistant Staphylococcus aureus; procedure, shortened: as §2
[10] = tested on: Pseudomonas aeruginosa; assay: In Vitro antibacterial activity against (Pa) hyperpermeable Pseudomonas aeruginosa […] strain; procedure, shortened: as §1
[11] = tested on: Escherichia coli; assay: In Vitro antibacterial activity against (Ec) Escherichia coli ATCC 25922; procedure, shortened: as §1
[12] = tested on: Staphylococcus aureus; assay: In vitro antibacterial activity against Sa(II) Staphylococcus aureus ATCC 25923; procedure, shortened: as §1
[13] = tested on: Staphylococcus aureus; assay: In vitro antibacterial activity against Sa(I) Staphylococcus aureus ATCC 29213; procedure, shortened: as §2
[14] = tested on: Pseudomonas aeruginosa; assay: In Vitro antibacterial activity against (Pa G242) hyperpermeable Pseudomonas aeruginosa strain; procedure, shortened: as §1

SMILES	MIC [1] [µg/mL]	MIC [2] [µg/mL]	MIC [3] [µg/mL]	MIC [4] [µg/mL]	MIC [5] [µg/mL]	MIC [6] [µg/mL]	MIC [7] [µg/mL]	MIC [8] [µg/mL]	MIC [9] [µg/mL]	MIC [10] [µg/mL]	MIC [11] [µg/mL]	MIC [12] [µg/mL]	MIC [13] [µg/mL]	MIC [14] [µg/mL]
C[C@@H](O)[C@H]1C(=O)N2C(C(=O)O)=C(CN3C[C@H](O)C[C@@H]3C(N)=O)S[C@H]12	> 64	2 (≈ 5.6 µM)	2 (≈ 5.6 µM)	8 (≈ 22.4 µM)	32 (≈ 89.5 µM)	2 (≈ 5.6 µM)	2 (≈ 5.6 µM)	2 (≈ 5.6 µM)	0.25 (≈ 0.7 µM)	0.5 (≈ 1.4 µM)	2 (≈ 5.6 µM)	0.25 (≈ 0.7 µM)	0.25 (≈ 0.7 µM)	2 (≈ 5.6 µM)
C[C@@H](O)[C@H]1C(=O)N2C(C(=O)O)=C(CN3CCCC(C(N)=O)C3)S[C@H]12 (some centres not stated)	> 64	4 (≈ 11.3 µM)	4 (≈ 11.3 µM)	2 (≈ 5.63 µM)	32 (≈ 90 µM)	8 (≈ 22.5 µM)	4 (≈ 11.3 µM)	4 (≈ 11.3 µM)	0.12 (≈ 0.338 µM)	1 (≈ 2.81 µM)	4 (≈ 11.3 µM)	0.06 (≈ 0.169 µM)	0.06 (≈ 0.169 µM)	4 (≈ 11.3 µM)
C[C@H](C(N)=O)N(C)CC1=C(C(=O)O)N2C(=O)[C@H]([C@@H](C)O)[C@H]2S1	> 64	0.25 (≈ 0.759 µM)	2 (≈ 6.07 µM)	2 (≈ 6.07 µM)	2 (≈ 6.07 µM)	0.12 (≈ 0.364 µM)	0.25 (≈ 0.759 µM)	1 (≈ 3.04 µM)	0.06 (≈ 0.182 µM)	2 (≈ 6.07 µM)	0.12 (≈ 0.364 µM)	0.06 (≈ 0.182 µM)	0.03 (≈ 0.0911 µM)	0.25 (≈ 0.759 µM)
C[C@@H](O)[C@H]1C(=O)N2C(C(=O)O)=C(CN(CC(N)=O)CC(N)=O)S[C@H]12	> 64	0.25 (≈ 0.698 µM)	0.25 (≈ 0.698 µM)	1 (≈ 2.79 µM)	> 64	0.25 (≈ 0.698 µM)	0.25 (≈ 0.698 µM)	0.5 (≈ 1.4 µM)	0.25 (≈ 0.698 µM)	0.5 (≈ 1.4 µM)	0.12 (≈ 0.335 µM)	0.06 (≈ 0.167 µM)	0.12 (≈ 0.335 µM)	0.25 (≈ 0.698 µM)
C[C@@H](O)[C@H]1C(=O)N2C(C(=O)O)=C(CN3CCC[C@H]3C(=O)O)S[C@H]12	> 64	32 (≈ 93.5 µM)	16 (≈ 46.7 µM)	32 (≈ 93.5 µM)	> 64	8 (≈ 23.4 µM)	8 (≈ 23.4 µM)	8 (≈ 23.4 µM)	1 (≈ 2.92 µM)	32 (≈ 93.5 µM)	2 (≈ 5.84 µM)	0.5 (≈ 1.46 µM)	0.03 (≈ 0.0876 µM)	4 (≈ 11.7 µM)
CCN(CC(N)=O)CC1=C(C(=O)O)N2C(=O)[C@H]([C@@H](C)O)[C@H]2S1	> 64	1 (≈ 3.04 µM)	1 (≈ 3.04 µM)	2 (≈ 6.07 µM)	–	0.5 (≈ 1.52 µM)	0.5 (≈ 1.52 µM)	1 (≈ 3.04 µM)	–	2 (≈ 6.07 µM)	0.5 (≈ 1.52 µM)	0.06 (≈ 0.182 µM)	0.06 (≈ 0.182 µM)	0.5 (≈ 1.52 µM)
CCCCOC(=O)CN(C)CC1=C(C(=O)O)N2C(=O)[C@H]([C@@H](C)O)[C@H]2S1	> 64	> 64	1 (≈ 2.68 µM)	16 (≈ 43 µM)	8 (≈ 21.5 µM)	> 64	> 64	> 64	0.5 (≈ 1.34 µM)	> 64	32 (≈ 85.9 µM)	0.25 (≈ 0.671 µM)	0.5 (≈ 1.34 µM)	> 64
C[C@@H](O)[C@H]1C(=O)N2C(C(=O)O)=C(CN(C)CC(=O)NCC(N)=O)S[C@H]12	> 64	0.5 (≈ 1.34 µM)	1 (≈ 2.69 µM)	4 (≈ 10.7 µM)	8 (≈ 21.5 µM)	0.5 (≈ 1.34 µM)	0.5 (≈ 1.34 µM)	0.5 (≈ 1.34 µM)	0.25 (≈ 0.671 µM)	1 (≈ 2.69 µM)	0.25 (≈ 0.671 µM)	0.12 (≈ 0.322 µM)	0.25 (≈ 0.671 µM)	0.5 (≈ 1.34 µM)
COC(=O)[C@@H]1CCCN1CC1=C(C(=O)O)N2C(=O)[C@H]([C@@H](C)O)[C@H]2S1	> 64	8 (≈ 22.4 µM)	2 (≈ 5.61 µM)	4 (≈ 11.2 µM)	8 (≈ 22.4 µM)	4 (≈ 11.2 µM)	8 (≈ 22.4 µM)	8 (≈ 22.4 µM)	0.25 (≈ 0.701 µM)	4 (≈ 11.2 µM)	4 (≈ 11.2 µM)	0.12 (≈ 0.337 µM)	0.25 (≈ 0.701 µM)	8 (≈ 22.4 µM)
C[C@@H](O)[C@H]1C(=O)N2C(C(=O)O)=C(SCCNC=N)C[C@H]12 [IMIPENEM ANHYDROUS]	1 (≈ 3.34 µM)	0.25 (≈ 0.835 µM)	0.5 (≈ 1.67 µM)	0.25 (≈ 0.835 µM)	0.5 (≈ 1.67 µM)	0.12 (≈ 0.401 µM)	0.25 (≈ 0.835 µM)	0.25 (≈ 0.835 µM)	0.12 (≈ 0.401 µM)	0.25 (≈ 0.835 µM)	0.12 (≈ 0.401 µM)	0.015 (≈ 0.0501 µM)	0.015 (≈ 0.0501 µM)	0.25 (≈ 0.835 µM)
C[C@@H](O)[C@H]1C(=O)N2C(C(=O)O)=C(COC(N)=O)S[C@H]12 [RITIPENEM]	> 64	1 (≈ 3.47 µM)	1 (≈ 3.47 µM)	2 (≈ 6.94 µM)	2 (≈ 6.94 µM)	1 (≈ 3.47 µM)	1 (≈ 3.47 µM)	1 (≈ 3.47 µM)	0.12 (≈ 0.416 µM)	0.5 (≈ 1.73 µM)	0.5 (≈ 1.73 µM)	0.06 (≈ 0.208 µM)	0.12 (≈ 0.416 µM)	1 (≈ 3.47 µM)
